According to ChEMBL document CHEMBL1156107, “Synthesis of new alkylaminooxysterols with potent cell differentiating activities: identification of leads for the treatment of cancer and neurodegenerative diseases” (J Med Chem, 2009):
Active and inactive are the calls of the source. The calls are words filed in the database; no cut-off is given here.

What was measured:
MCF7 [1] = assay: Induction of human MCF7 cell differentiation assessed as milk fat accumulation in intracytoplasmic vesicle at 5 uM after 48 hrs by Bligh and Dyer method; assay type: functional, cell-based
Method in brief: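 MCF-7 cells (5 million) exposed to vehicle or compound for 48 h, washed three times in PBS. Lipids extracted by the Bligh and Dyer method and triglycerides quantified.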

MCF7 [2] = assay: Induction of human MCF7 cell differentiation assessed as lipid accumulation in intracytoplasmic vesicle at 5 uM after 48 hrs by oil red O staining-based light microscopy; assay type: functional
Method in brief: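 MCF-7 cells on glass coverslips treated with drug, fixed in 3.7% paraformaldehyde for 1 h at room temperature, and stained with oil red O in 60% isopropanol with hematoxylin counterstain. Dye extracted with isopropanol and read at 510 nm, with control subtracted and the value normalized to SYBR green DNA stain.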

MCF7 [3] = assay: Induction of human MCF7 cell differentiation assessed as stimulation of milk fat globulin expression at 5 uM after 48 hrs by immunocytochemistry; assay type: functional, cell-based
KG-1 = assay: Cytotoxicity against human KG1 cells after 72 hrs by trypan blue exclusion assay; assay type: functional, cell-based
Method in brief: (§1)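 Cells were exposed for 72 h to the test agent at increasing concentrations from 10 nM to 20 μM, at 37 °C in humidified 5% CO2. Cells were scraped and resuspended in 0.25% w/v trypan blue in PBS, and dead cells were counted under a light microscope in a Malassez chamber. IC50 is the concentration giving 50% cytotoxicity. Values are mean ± SE of three independent experiments, each run in duplicate.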

U-937 [4] = assay: Induction of dendrite out growth in IL-4/GMCSF-stimulated human U937 cells assessed as dendrite length at 100 nM after 48 hrs by light microscopy; assay type: functional
Method in brief: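 U937 cells at 1.1 × 10⁶ cells/mL were primed with 10 ng/mL PMA for 48 h in RPMI with 10% heat-inactivated serum. Adherent cells were then given 100 ng/mL IL-4 plus 100 ng/mL GM-CSF or 100 nM compound for 48 h. Dendrite length scored by light microscopy, from none to over 100 μm with a contact network.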

U-937 [5] = assay: Cytotoxicity against human U937 cells after 3 days by trypan blue exclusion assay; assay type: functional, cell-based; conditions: Homo sapiens, U-937, 72 h; read-out: IC50
Method in brief: (§2)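 U937 and P19 cells treated with compound. Cell death scored by trypan blue exclusion, with cells scraped, suspended in 0.25% w/v trypan blue in PBS and counted in a Malassez cell. IC50 is the concentration giving 50% cytotoxicity.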

N2a = assay: Cytotoxicity against mouse Neuro2a cells after 72 hrs by trypan blue exclusion assay; assay type: functional, cell-based; method in brief: as §1
B16-F10 = assay: Cytotoxicity against mouse B16F10 cells after 72 hrs by trypan blue exclusion assay; assay type: functional, cell-based; method in brief: as §1
P19 [6] = assay: Cytotoxicity against mouse P19 cells after 3 days by trypan blue exclusion assay; assay type: functional, cell-based; conditions: Mus musculus, P19, 72 h; read-out: IC50; method in brief: as §2
HCT-8 = assay: Cytotoxicity against human HCT8 cells after 72 hrs by trypan blue exclusion assay; assay type: functional, cell-based; method in brief: as §1
TS/A = assay: Cytotoxicity against mouse TSA cells after 72 hrs by trypan blue exclusion assay; assay type: functional, cell-based; method in brief: as §1
MCF7 [7] = assay: Cytotoxicity against human MCF7 cells after 72 hrs by trypan blue exclusion assay; assay type: functional, cell-based; method in brief: as §1
SW-620 = assay: Cytotoxicity against human SW620 cells after 72 hrs by trypan blue exclusion assay; assay type: functional, cell-based; method in brief: as §1
NB-4 = assay: Cytotoxicity against human NB4 cells after 72 hrs by trypan blue exclusion assay; assay type: functional, cell-based; method in brief: as §1
U-937 [8] = assay: Cytotoxicity against human U937 cells after 72 hrs by trypan blue exclusion assay; assay type: functional, cell-based; method in brief: as §1
SK-N-SH = assay: Cytotoxicity against human SK-N-SH cells after 72 hrs by trypan blue exclusion assay; assay type: functional, cell-based; method in brief: as §1
A549 = assay: Cytotoxicity against human A549 cells after 72 hrs by trypan blue exclusion assay; assay type: functional, cell-based; method in brief: as §1
P19 [9] = assay: Cytotoxicity against mouse P19 cells after 72 hrs by trypan blue exclusion assay; assay type: functional, cell-based; method in brief: as §1
SH-SY5Y = assay: Cytotoxicity against human SH-SY5Y cells after 72 hrs by trypan blue exclusion assay; assay type: functional, cell-based; method in brief: as §1
U-87MG ATCC = assay: Cytotoxicity against human U87 cells after 72 hrs by trypan blue exclusion assay; assay type: functional, cell-based; method in brief: as §1
SK-MEL-28 = assay: Cytotoxicity against human SK-MEL-28 cells after 72 hrs by trypan blue exclusion assay; assay type: functional, cell-based; method in brief: as §1
P19 [10] = assay: Induction of dendrite out growth in IL-4/GMCSF-stimulated mouse P19 cells assessed as dendrite length at 100 nM after 48 hrs by light microscopy; assay type: functional

In the case of `CC/C(=C(\c1ccccc1)c1ccc(OCCN(C)C)cc1)c1ccccc1`, the Activity (MCF7 [1]) is reported as “Active”, the Activity (MCF7 [2]) is reported as “Active” and the Activity (MCF7 [3]) is reported as “Active”.

In the case of `CC(C)CCC[C@@H](C)[C@H]1CC[C@H]2[C@@H]3C[C@@H](n4cnc(CCN)c4)[C@@]4(O)C[C@@H](O)CC[C@]4(C)[C@H]3CC[C@]12C`, the Activity (KG-1) is reported as “inactive”, the Activity (U-937 [4]) is reported as less than 5 um and the IC50 (U-937 [5]) is reported as 7.7 µM. For the same molecule, the Activity (N2a) was “inactive”, the Activity (B16-F10) was “inactive” and the IC50 (P19 [6]) was 8.9 µM. The Activity (HCT-8) was “inactive”, the Activity (TS/A) was “inactive” and the Activity (MCF7 [7]) was “inactive”. For the same molecule, the Activity (SW-620) was “inactive”, the Activity (NB-4) was “inactive” and the Activity (U-937 [8]) was “inactive”. For the same molecule, the Activity (SK-N-SH) was “inactive”, the Activity (A549) was “inactive” and the Activity (P19 [9]) was “inactive”. For the same molecule, the Activity (SH-SY5Y) was “inactive”, the Activity (U-87MG ATCC) was “inactive” and the Activity (SK-MEL-28) was “inactive”. The Activity (P19 [10]) was less than 5 um.
